Converted amounts (≈) assume the structure as drawn. The source made the active and inactive calls. No cut-off for these calls is given here.
Tests used:
[1] = Selectivity index, ratio of CC50 for african green monkey Vero C1008 cells to IC50 for Plasmodium falciparum K1; format: functional
Summary of the method: (§1)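 SI = CC50 (Vero, 72 h MTT) / IC50. IC50 comes from a 72 h SYBR Green I fluorescence assay: seven 2-fold dilutions in duplicate, 2% cell suspension at 0.8% parasitemia, and Logit regression of the dose-response.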

Plasmodium falciparum [2] = experiment: Antimalarial activity against schizont stage of chloroquine-sensitive Plasmodium falciparum 3D7 after more than 40 hrs by Giemsa staining-based light microscopic analysis; format: functional; conditions: 3D7, 40 h
Summary of the method: (§2)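 Ring stages (5% D-sorbitol synchronized) of 3D7 were grown in RPMI with 10% FBS, gentamycin and Fungizone at 37 °C under CO2. They were exposed in duplicate to compound (DMSO stock, 5 mg/mL) at 2, 10 and 50 μg/mL, with 3% cell suspension and 1% parasitized cells, for >40 h. Giemsa-stained thin smears were counted for schizonts. MIC is the lowest concentration giving 100% inhibition of schizont maturation.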

Plasmodium falciparum [3] = experiment: Resistance ratio of IC5O for Plasmodium falciparum K1 to IC50 for Plasmodium falciparum 3D7; format: functional
Summary of the method: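 Ratio of K1 IC50 to 3D7 IC50. Both come from the 72 h SYBR Green I fluorescence assay: seven 2-fold dilutions in duplicate, 0.8% parasitemia, IC50 by logit regression.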

[4] = Cytotoxicity against african green monkey Vero C1008 cells after 72 hrs by MTT assay; format: cell-based; conditions: chlorocebus sabaeus
Summary of the method: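 Vero (C1008) cells were incubated with dilutions of compound for 72 h and read by MTT. CC50 was obtained by nonlinear regression.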

Plasmodium falciparum [5] = experiment: Antimalarial activity against chloroquine-resistant Plasmodium falciparum K1 after 72 hrs by SYBR Green I-based fluorescence assay; format: functional, organism-based; conditions: K1, 72 h
Summary of the method: (§3)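 Parasites cultured in RPMI with 10% FBS, gentamycin and Fungizone (pH 7.2) at 37 °C in CO2. Compounds from DMSO stock (5 mg/mL). Seven 2-fold serial dilutions, duplicate wells. Cells added at 2% hematocrit, 0.8% parasitemia; uninfected-cell wells kept as background. After 72 h, lysis buffer with SYBR Green I, 1 h at 37 °C, fluorescence read. IC50 by logit regression of dose-response.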

Plasmodium yoelii [6] = experiment: Antimalarial activity against chloroquine-resistant Plasmodium yoelii N-67 infected in Swiss mouse assessed as reduction in parasitemia at 50 mg/kg/day, ip administered for 3 days measured on day 4 relative to control; format: functional; parameters: scale not given: the % may be the effect or the level left; conditions: route intraperitoneal
Plasmodium falciparum [7] = experiment: Antimalarial activity against schizont stage of chloroquine-sensitive Plasmodium falciparum 3D7 after 72 hrs by SYBR Green I-based fluorescence assay; format: functional, organism-based; conditions: 3D7, 72 h; summary of the method: as §3
[8] = Selectivity index, ratio of CC50 for african green monkey Vero C1008 cells to IC50 for Plasmodium falciparum 3D7; format: functional; summary of the method: as §1
Plasmodium yoelii [9] = experiment: Antimalarial activity against chloroquine-resistant Plasmodium yoelii N-67 infected in Swiss mouse assessed as mean survival time of host at 50 mg/kg/day, ip administered for 3 days (reference value: 9.20 +/- 0.44 days); format: functional; conditions: route intraperitoneal
Plasmodium falciparum [10] = experiment: Antimalarial activity against schizont stage of chloroquine-sensitive Plasmodium falciparum 3D7 assessed as reduction in parasitemia at 2 to 10 ug/ml after more than 40 hrs by Giemsa staining-based light microscopy; format: functional; parameters: scale not given: the % may be the effect or the level left; summary of the method: as §2
Plasmodium falciparum [11] = experiment: Inhibition of Plasmodium falciparum recombinant Falcipain-3 using Z-LR-AMC as substrate at low concentration after 30 mins by microplate reader analysis
Plasmodium falciparum [12] = experiment: Activation of Plasmodium falciparum recombinant Falcipain-3 using Z-LR-AMC as substrate at high concentration after 30 mins by microplate reader analysis
[13] = Inhibition of Plasmodium falciparum recombinant Falcipain-2 using Z-LR-AMC as substrate after 30 mins by microplate reader analysis
Plasmodium falciparum [14] = experiment: Antimalarial activity against schizont stage of chloroquine-sensitive Plasmodium falciparum 3D7 assessed as reduction in parasitemia at 10 ug/ml after more than 40 hrs by Giemsa staining-based light microscopy; format: functional; parameters: scale not given: the % may be the effect or the level left; summary of the method: as §2
Plasmodium falciparum [15] = experiment: Antimalarial activity against Plasmodium falciparum; format: functional
[16] = AUC (0 to t) in Sprague-Dawley rat at 50 mg/kg, po by LC-MS/MS analysis; format: ADME, organism-based; parameters: dose 50 mg/kg, route oral; conditions: plasma
Summary of the method: (§4)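 Male Sprague-Dawley rats (n = 5, 220−240 g), single oral dose 50 mg/kg. Plasma stored at −70 °C, processed by acetonitrile protein precipitation, and analysed by LC-MS/MS with QC samples among calibrators.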

Plasmodium yoelii [17] = experiment: Antimalarial activity against chloroquine-resistant Plasmodium yoelii N-67 infected in Swiss mouse assessed as reduction in parasitemia at 50 mg/kg/day, po administered for 3 days measured on day 4 relative to control; format: functional; parameters: scale not given: the % may be the effect or the level left
[18] = Cmax in Sprague-Dawley rat at 50 mg/kg, po by LC-MS/MS analysis; format: ADME, organism-based; parameters: dose 50 mg/kg, route oral; conditions: in vivo; summary of the method: as §4
[19] = Apparent oral volume of distribution in Sprague-Dawley rat at 50 mg/kg by LC-MS/MS analysis; format: ADME, organism-based; parameters: dose 50 mg/kg, route oral; conditions: in vivo; summary of the method: as §4
[20] = Elimination half life in Sprague-Dawley rat at 50 mg/kg, po by LC-MS/MS analysis; format: ADME, organism-based; parameters: dose 50 mg/kg, route oral; conditions: in vivo, read-out: beta t1/2 (converted); summary of the method: as §4
Plasmodium yoelii [21] = experiment: Antimalarial activity against chloroquine-resistant Plasmodium yoelii N-67 infected in Swiss mouse assessed as mean survival time at 50 mg/kg/day, po administered for 3 days (reference value: 9.20 +/- 0.44 days); format: functional
[22] = Apparent oral clearance in Sprague-Dawley rat at 50 mg/kg by LC-MS/MS analysis; format: ADME, organism-based; parameters: dose 50 mg/kg, route oral; conditions: in vivo; summary of the method: as §4
[23] = Tmax in Sprague-Dawley rat at 50 mg/kg, po by LC-MS/MS analysis; format: ADME, organism-based; parameters: dose 50 mg/kg, route oral; conditions: in vivo; summary of the method: as §4
[24] = Mean residence time in Sprague-Dawley rat at 50 mg/kg, po by LC-MS/MS analysis; format: ADME, organism-based; parameters: dose 50 mg/kg, route oral; conditions: in vivo; summary of the method: as §4
Plasmodium yoelii [25] = experiment: Antimalarial activity against chloroquine-resistant Plasmodium yoelii N-67 infected in Swiss mouse assessed as mean survival time at 20 mg/kg/day, po administered for 3 days (reference value: 9.20 +/- 0.44 days); format: functional
Plasmodium yoelii [26] = experiment: Antimalarial activity against chloroquine-resistant Plasmodium yoelii N-67 infected in Swiss mouse assessed as reduction in parasitemia at 20 mg/kg/day, po administered for 3 days measured on day 4 relative to control; format: functional; parameters: scale not given: the % may be the effect or the level left

| SMILES | Ratio CC50/IC50 [1] | MIC (Plasmodium falciparum [2]) | Ratio IC50 (Plasmodium falciparum [3]) | CC50 at 72 h [4] | IC50 (Plasmodium falciparum [5]) | Activity (Plasmodium yoelii [6]) | IC50 (Plasmodium falciparum [7]) | Ratio CC50/IC50 [8] | MST (Plasmodium yoelii [9]) | other results |
| --- | --- | --- | --- | --- | --- | --- | --- | --- | --- | --- |
| CC(C)=CCCC1(C)C=Cc2c(O)c(C(=O)/C=C/c3cc(C=O)ccc3O)cc(CC=C(C)C)c2O1 (centres undefined) | 242 | 0.25 µM (≈ 0.122 µg/mL) | 5 | 88600 nM | 366 nM | 71% | 73.2 nM | 1210 | 12.6 days |  |
| CC(C)CCC[C@H](C)CCC[C@H](C)CCCC1(C)CCc2cc(C(=O)/C=C/c3cccnc3)c(O)cc2O1 (some centres undefined) |  | > 19.3 µM |  |  |  |  |  |  |  | Activity (Plasmodium falciparum [10]): <100% |
| CC(C)=CCCC1(C)C=Cc2ccc(O)c(C(=O)/C=C/c3ccc(O)c(C=O)c3)c2O1 (centres undefined) | 376 | 0.39 µM (≈ 0.163 µg/mL) | 0.9 | 31700 nM | 84.2 nM | 88% | 94.7 nM | 334 | 16.75 days |  |
| CC(C)=CCCC1(C)C=Cc2ccc(O)c(C(=O)/C=C/c3cc(C=O)ccc3O)c2O1 (centres undefined) |  | 0.31 µM (≈ 0.13 µg/mL) |  | 103000 nM | > 1200 nM | 87% | 87.5 nM | 1173 | 18.4 days | inhibition (Plasmodium falciparum [11]): inactive; Activity (Plasmodium falciparum [12]): Active; IC50 [13]: 4600 nM |
| CN(C)c1ccc(/C=C/C(=O)c2ccc3c(c2O)CCC(C)(C)O3)cc1 |  | > 28.5 µM |  |  |  |  |  |  |  | Activity (Plasmodium falciparum [14]): <100% |
| CC(C)=CCc1cc(C(=O)/C=C/c2ccc(O)cc2)c(O)c(CC=C(C)C)c1O [MEDICAGENIN] |  | 5.1 µM (≈ 2 µg/mL) |  |  |  |  |  |  |  | MIC (Plasmodium falciparum [15]): 5.1 µM (≈ 2 µg/mL) |
| CC(C)CCC[C@H](C)CCC[C@H](C)CCCC1(C)CCc2cc(C(=O)/C=C/c3ccccn3)c(O)cc2O1 (some centres undefined) |  | > 19.3 µM |  |  |  |  |  |  |  | Activity (Plasmodium falciparum [10]): <100% |
| CC(C)=CCCC1(C)C=Cc2c(ccc(C(=O)/C=C/c3cc(C=O)ccc3O)c2O)O1 (centres undefined) | 23.7 | 1.19 µM (≈ 0.498 µg/mL) | 2.6 | 22200 nM | 935 nM | 98% | 347 nM | 64 | 17.4 days | AUC(0-t) [16]: 389 ng·h/mL; inhibition (Plasmodium falciparum [11]): inactive; Activity (Plasmodium yoelii [17]): 23%; Activity (Plasmodium falciparum [12]): Active; Cmax [18]: 78.3 ng/mL; Vd/F [19]: 433 L/kg; half-life [20]: 2.32 h; IC50 [13]: 13500 nM; MST (Plasmodium yoelii [21]): 9.2 days; CL/F [22]: 2140 mL/min/kg; Tmax [23]: 3 h; MRT [24]: 3.89 h |
| CCN(CC)CCCC(C)Nc1ccnc2cc(Cl)ccc12 (centres undefined) [CHLOROQUINE] |  |  |  |  |  |  |  |  |  | MST (Plasmodium yoelii [25]): >28 days; Activity (Plasmodium yoelii [26]): 99% |
